Experimental data reported in ChEMBL document CHEMBL2346608, “New annelated thieno[2,3-e][1,2,3]triazolo[1,5-a]pyrimidines, with potent anticancer activity, designed through VLAK protocol” (2013).

How the values were obtained:
Type in all cases: functional
[1] = system: SK-OV-3; experiment: Antiproliferative activity against human SKOV3 cells after 48 hrs by sulforhodamine B assay; settings: SK-OV-3, 48 h
Summary of the method: (§1)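 Cells grown in RPMI 1640 with 5% FBS and 2 mM L-glutamine, plated at 5000–40,000 cells/well and preincubated 24 h at 37 °C, 5% CO2. Five drug concentrations (10-fold or ½-log dilutions from DMSO stocks) applied for 48 h. TCA-fixed (final 10% adherent, 16% suspension), SRB-stained, A515 read. Growth versus time-zero and control wells gave GI50, TGI, LC50.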

[2] = system: DU-145; experiment: Antiproliferative activity against human DU145 cells after 48 hrs by sulforhodamine B assay; settings: DU-145, 48 h; summary of the method: as §1
[3] = system: OVCAR-5; experiment: Antiproliferative activity against human OVCAR5 cells after 48 hrs by sulforhodamine B assay; settings: OVCAR-5, 48 h; summary of the method: as §1
[4] = system: NCI/ADR-RES; experiment: Antiproliferative activity against human NCI/ADR-RES cells after 48 hrs by sulforhodamine B assay; summary of the method: as §1
[5] = system: NCI-H322M; experiment: Antiproliferative activity against human NCI-H322M cells after 48 hrs by sulforhodamine B assay; summary of the method: as §1
[6] = system: HOP-92; experiment: Antiproliferative activity against human HOP92 cells after 48 hrs by sulforhodamine B assay; settings: HOP-92, 48 h; summary of the method: as §1
[7] = system: A549; experiment: Antiproliferative activity against human A549 cells after 48 hrs by sulforhodamine B assay; settings: A549, 48 h; summary of the method: as §1
[8] = system: UACC-62; experiment: Antiproliferative activity against human UACC62 cells after 48 hrs by sulforhodamine B assay; settings: UACC-62, 48 h
Summary of the method: (§2)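 Cells in RPMI 1640 with 5% FBS and 2 mM L-glutamine were seeded at 5000–40,000/well according to doubling time and preincubated 24 h at 37 °C in 5% CO2. Time-zero plates were TCA-fixed when drug was added. Five 10-fold or ½-log dilutions from DMSO stocks were added for 48 h. After SRB staining, A515 was read and GI50 derived from [(Ti−Tz)/(C−Tz)]×100 = 50.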

[9] = system: SK-MEL-5; experiment: Antiproliferative activity against human SK-MEL-5 cells after 48 hrs by sulforhodamine B assay; settings: SK-MEL-5, 48 h; summary of the method: as §1
[10] = system: SK-MEL-28; experiment: Antiproliferative activity against human SK-MEL-28 cells after 48 hrs by sulforhodamine B assay; settings: SK-MEL-28, 48 h; summary of the method: as §1
[11] = system: SK-MEL-2; experiment: Antiproliferative activity against human SK-MEL-2 cells after 48 hrs by sulforhodamine B assay; settings: SK-MEL-2, 48 h; summary of the method: as §1
[12] = system: MDA-MB-435; experiment: Antiproliferative activity against human MDA-MB-435 cells after 48 hrs by sulforhodamine B assay; settings: MDA-MB-435, 48 h; summary of the method: as §1
[13] = system: Malme-3M; experiment: Antiproliferative activity against human MALME-3M cells after 48 hrs by sulforhodamine B assay; summary of the method: as §1
[14] = system: RPMI-8226; experiment: Antiproliferative activity against human RPMI8226 cells after 48 hrs by sulforhodamine B assay; settings: RPMI-8226, 48 h; summary of the method: as §1
[15] = system: MOLT-4; experiment: Antiproliferative activity against human MOLT4 cells after 48 hrs by sulforhodamine B assay; settings: MOLT-4, 48 h; summary of the method: as §1
[16] = system: CCRF-CEM; experiment: Antiproliferative activity against human CCRF-CEM cells after 48 hrs by sulforhodamine B assay; summary of the method: as §1
[17] = system: SW-620; experiment: Antiproliferative activity against human SW620 cells after 48 hrs by sulforhodamine B assay; settings: SW-620, 48 h; summary of the method: as §2
[18] = system: HCT-15; experiment: Antiproliferative activity against human HCT15 cells after 48 hrs by sulforhodamine B assay; settings: HCT-15, 48 h; summary of the method: as §1
[19] = system: HT-29; experiment: Antiproliferative activity against human HT-29 cells after 48 hrs by sulforhodamine B assay; settings: HT-29, 48 h; summary of the method: as §1
[20] = system: HCT-116; experiment: Antiproliferative activity against human HCT116 cells after 48 hrs by sulforhodamine B assay; settings: HCT-116, 48 h; summary of the method: as §1
[21] = Antiproliferative activity against human HCC2998 cells after 48 hrs by sulforhodamine B assay; settings: HCC 2998, 48 h; summary of the method: as §1
[22] = system: COLO 205; experiment: Antiproliferative activity against human COLO205 cells after 48 hrs by sulforhodamine B assay; settings: COLO 205, 48 h; summary of the method: as §1
[23] = system: SNB-75; experiment: Antiproliferative activity against human SNB75 cells after 48 hrs by sulforhodamine B assay; settings: SNB-75, 48 h; summary of the method: as §2
[24] = system: SF-295; experiment: Antiproliferative activity against human SF295 cells after 48 hrs by sulforhodamine B assay; settings: SF-295, 48 h; summary of the method: as §1
[25] = system: T47D; experiment: Antiproliferative activity against human T47D cells after 48 hrs by sulforhodamine B assay; summary of the method: as §2
[26] = system: MDA-MB-231; experiment: Antiproliferative activity against human MDA-MB-231 cells after 48 hrs by sulforhodamine B assay; settings: MDA-MB-231, 48 h; summary of the method: as §1
[27] = system: UO-31; experiment: Antiproliferative activity against human UO31 cells after 48 hrs by sulforhodamine B assay; settings: UO-31, 48 h; summary of the method: as §2
[28] = system: RXF 393; experiment: Antiproliferative activity against human RXF393 cells after 48 hrs by sulforhodamine B assay; settings: RXF 393, 48 h; summary of the method: as §1
[29] = system: 786-0; experiment: Antiproliferative activity against human 786-0 cells after 48 hrs by sulforhodamine B assay; settings: 786-0, 48 h; summary of the method: as §1
[30] = read-out: pLC50 (the source's name) (converted)

O=C(CCCn1c(=O)c2sc3ncccc3c2n2nnc(-c3ccccc3)c12)NCCc1c[nH]cn1
GI50 [1]: 14.5 µM | LC50 [1]: 53.7 µM | TGI ([1]; read-out: pTGI (converted)): 27.5 µM | GI50 [2]: 2.75 µM | LC50 [2]: 61.7 µM | TGI ([2]; read-out: pTGI (converted)): 19.5 µM | GI50 [3]: 11.5 µM | LC50 [3]: 93.3 µM | TGI ([3]; read-out: pTGI (converted)): 32.4 µM | GI50 [4]: 33.9 µM | LC50 [4]: > 100 µM | TGI ([4]; read-out: pTGI (converted)): > 100 µM | GI50 [5]: 14.8 µM | LC50 [5]: 89.1 µM | TGI ([5]; read-out: pTGI (converted)): 36.3 µM | GI50 [6]: 17 µM | CC50 [6, 30]: 91.2 µM | TGI ([6]; read-out: pTGI (converted)): 39.8 µM | GI50 [7]: 8.71 µM | LC50 [7]: > 100 µM | TGI ([7]; read-out: pTGI (converted)): 34.7 µM | GI50 [8]: 15.8 µM | LC50 (concentration killing 50% of cells) [8]: 57.5 µM | TGI ([8]; read-out: pTGI (converted)): 30.2 µM | GI50 [9]: 16.2 µM | LC50 [9]: > 100 µM | TGI ([9]; read-out: pTGI (converted)): > 100 µM | GI50 [10]: 17 µM | LC50 [10]: 72.4 µM | TGI ([10]; read-out: pTGI (converted)): 34.7 µM | GI50 [11]: 17.8 µM | LC50 [11]: 85.1 µM | TGI ([11]; read-out: pTGI (converted)): 38.9 µM | GI50 [12]: 0.49 µM | LC50 [12]: > 100 µM | TGI ([12]; read-out: pTGI (converted)): 20.4 µM | GI50 [13]: 18.2 µM | LC50 [13]: 75.9 µM | TGI ([13]; read-out: pTGI (converted)): 37.2 µM | GI50 [14]: 5.13 µM | CC50 [14, 30]: > 100 µM | TGI ([14]; read-out: pTGI (converted)): 35.5 µM | GI50 [15]: 2.24 µM | LC50 [15]: > 100 µM | TGI ([15]; read-out: pTGI (converted)): 24 µM | GI50 [16]: 0.224 µM | LC50 [16]: > 100 µM | TGI ([16]; read-out: pTGI (converted)): 4.47 µM | GI50 [17]: 0.331 µM | LC50 [17]: 61.7 µM | TGI ([17]; read-out: pTGI (converted)): 14.5 µM | GI50 [18]: 5.75 µM | LC50 [18]: > 100 µM | TGI ([18]; read-out: pTGI (converted)): > 100 µM | GI50 [19]: 3.89 µM | LC50 [19]: > 100 µM | TGI ([19]; read-out: pTGI (converted)): 55 µM | GI50 [20]: 0.38 µM | LC50 [20]: 38.9 µM | TGI ([20]; read-out: pTGI (converted)): 10 µM | GI50 [21]: 2.04 µM | LC50 [21]: > 100 µM | TGI ([21]; read-out: pTGI (converted)): 30.2 µM | GI50 [22]: 6.31 µM | LC50 [22]: 58.9 µM | TGI ([22]; read-out: pTGI (converted)): 23.4 µM | GI50 [23]: 15.1 µM | LC50 (concentration killing 50% of starting cells) [23]: 55 µM | TGI ([23]; read-out: pTGI (converted)): 28.8 µM | GI50 [24]: 1.74 µM | LC50 [24]: 53.7 µM | TGI ([24]; read-out: pTGI (converted)): 16.2 µM | GI50 [25]: 1.86 µM | LC50 [25]: 64.6 µM | TGI ([25]; read-out: pTGI (converted)): 21.4 µM | GI50 [26]: 17.8 µM | LC50 [26]: 67.6 µM | TGI ([26]; read-out: pTGI (converted)): 34.7 µM | GI50 [27]: 11.7 µM | LC50 [27]: 60.3 µM | TGI ([27]; read-out: pTGI (converted)): 26.9 µM | GI50 [28]: 14.8 µM | LC50 [28]: 77.6 µM | TGI ([28]; read-out: pTGI (converted)): 33.9 µM | GI50 [29]: 12.6 µM | CC50 [29, 30]: 52.5 µM | TGI ([29]; read-out: pTGI (converted)): 25.7 µM
